ChEMBL document CHEMBL1132569

Experiments:
[1] = target: T1, Muscarinic acetylcholine receptor M4 (Homo sapiens) (UniProt P08173); assay: Cooperativity with NMS at human muscarinic acetylcholine receptor M4
T1 sequence (whole entry): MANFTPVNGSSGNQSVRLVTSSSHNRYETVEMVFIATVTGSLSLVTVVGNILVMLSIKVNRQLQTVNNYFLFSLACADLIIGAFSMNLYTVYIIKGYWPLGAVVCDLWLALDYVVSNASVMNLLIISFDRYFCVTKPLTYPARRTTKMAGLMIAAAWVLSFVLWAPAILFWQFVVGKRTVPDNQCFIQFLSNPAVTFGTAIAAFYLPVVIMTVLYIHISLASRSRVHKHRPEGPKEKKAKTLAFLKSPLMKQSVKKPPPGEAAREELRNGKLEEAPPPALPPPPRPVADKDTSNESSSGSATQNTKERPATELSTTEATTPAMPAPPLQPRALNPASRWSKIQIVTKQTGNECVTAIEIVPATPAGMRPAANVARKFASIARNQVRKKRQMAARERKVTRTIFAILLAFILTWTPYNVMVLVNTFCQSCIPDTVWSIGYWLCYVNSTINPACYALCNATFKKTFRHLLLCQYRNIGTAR
Method in brief: (§1)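 Equilibrium ³H-NMS binding in CHO membranes expressing human m1–m5 receptors was measured with and without ACh, alone and with three agent concentrations. Data were converted to affinity ratios, meaning apparent primary-ligand affinity with agent divided by affinity without it.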

[2] = target: T2, Muscarinic acetylcholine receptor M1 (Homo sapiens) (UniProt P11229); assay: Binding affinity at the NMS liganded human muscarinic acetylcholine receptor M1 was estimated as log affinity (log1/M)
T2 sequence (whole entry): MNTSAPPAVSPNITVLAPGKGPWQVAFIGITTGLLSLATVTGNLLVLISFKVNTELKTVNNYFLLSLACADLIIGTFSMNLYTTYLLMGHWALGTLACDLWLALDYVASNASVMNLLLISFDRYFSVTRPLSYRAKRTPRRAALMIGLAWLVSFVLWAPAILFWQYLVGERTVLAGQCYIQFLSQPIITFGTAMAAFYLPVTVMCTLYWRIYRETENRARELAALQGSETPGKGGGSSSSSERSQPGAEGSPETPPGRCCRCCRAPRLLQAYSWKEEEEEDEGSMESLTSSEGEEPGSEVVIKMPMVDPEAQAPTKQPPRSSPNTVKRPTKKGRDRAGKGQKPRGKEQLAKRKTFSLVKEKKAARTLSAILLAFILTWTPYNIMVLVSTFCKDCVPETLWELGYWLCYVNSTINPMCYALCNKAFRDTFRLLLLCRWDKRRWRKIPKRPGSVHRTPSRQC
Method in brief: (§2)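 Equilibrium runs were ≥2 h with 2 × 10⁻⁴ M GTP and 0.1–0.7 nM ³H-NMS. Nonspecific binding was defined with 10⁻⁶ M QNB, and bound ligand was filtered and counted. Log affinities came from semiquantitative plus off-rate, quantitative equilibrium, or nonequilibrium assays, fitted by nonlinear least squares to the allosteric ternary complex model.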

[3] = target: T1, Muscarinic acetylcholine receptor M4 (Homo sapiens); assay: Cooperativity with acetylcholine at human muscarinic acetylcholine receptor M4; method in brief: as §1
[4] = target: T3, Muscarinic acetylcholine receptor M5 (Homo sapiens) (UniProt P08912); assay: Cooperativity with NMS at Muscarinic acetylcholine receptor M5; method in brief: as §1
T3 sequence (whole entry): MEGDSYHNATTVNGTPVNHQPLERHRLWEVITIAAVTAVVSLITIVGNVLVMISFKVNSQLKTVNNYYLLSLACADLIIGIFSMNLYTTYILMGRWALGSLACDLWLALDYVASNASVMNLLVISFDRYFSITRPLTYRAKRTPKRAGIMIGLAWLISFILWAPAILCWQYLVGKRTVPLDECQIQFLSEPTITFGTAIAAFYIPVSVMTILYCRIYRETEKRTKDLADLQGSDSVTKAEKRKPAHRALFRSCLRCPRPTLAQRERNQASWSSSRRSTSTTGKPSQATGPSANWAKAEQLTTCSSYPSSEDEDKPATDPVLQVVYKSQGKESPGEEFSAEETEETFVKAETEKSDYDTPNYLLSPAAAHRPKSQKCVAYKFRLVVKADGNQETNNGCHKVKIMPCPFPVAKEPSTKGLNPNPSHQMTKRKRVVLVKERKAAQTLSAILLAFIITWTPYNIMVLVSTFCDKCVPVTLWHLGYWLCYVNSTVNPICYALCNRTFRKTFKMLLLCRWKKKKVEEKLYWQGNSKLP

[5] = target: Muscarinic acetylcholine receptor M3 (Homo sapiens) (UniProt P20309); assay: Binding affinity at the NMS liganded human muscarinic acetylcholine receptor M3 was estimated as log affinity (log1/M); method in brief: as §2
[6] = target: T3, Muscarinic acetylcholine receptor M5 (Homo sapiens); assay: Binding affinity at the unliganded Muscarinic acetylcholine receptor M5 was estimated as log affinity (log1/M); method in brief: as §2
[7] = target: Muscarinic acetylcholine receptor M3 (Homo sapiens) (UniProt P20309); assay: Binding affinity at the unliganded human muscarinic acetylcholine receptor M3 was estimated as log affinity (log1/M); method in brief: as §2
[8] = target: T4, Muscarinic acetylcholine receptor M2 (Homo sapiens) (UniProt P08172); assay: Binding affinity at the NMS liganded human muscarinic acetylcholine receptor M2 was estimated as log affinity (log1/M); method in brief: as §2
T4 sequence (whole entry): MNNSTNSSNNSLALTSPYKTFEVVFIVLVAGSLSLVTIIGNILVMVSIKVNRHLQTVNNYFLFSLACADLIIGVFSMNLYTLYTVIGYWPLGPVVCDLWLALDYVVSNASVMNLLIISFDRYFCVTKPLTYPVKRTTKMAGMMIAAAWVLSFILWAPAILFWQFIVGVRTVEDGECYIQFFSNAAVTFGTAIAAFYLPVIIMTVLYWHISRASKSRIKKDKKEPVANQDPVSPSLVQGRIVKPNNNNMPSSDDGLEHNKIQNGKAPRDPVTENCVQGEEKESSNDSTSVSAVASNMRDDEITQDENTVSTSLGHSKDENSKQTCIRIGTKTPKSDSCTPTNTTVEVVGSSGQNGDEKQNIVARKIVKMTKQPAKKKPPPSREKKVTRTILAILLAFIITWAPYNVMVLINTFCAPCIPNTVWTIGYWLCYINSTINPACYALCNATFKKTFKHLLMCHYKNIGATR

[9] = target: T1, Muscarinic acetylcholine receptor M4 (Homo sapiens); assay: Binding affinity at the NMS liganded human muscarinic acetylcholine receptor M4 was estimated as log affinity (log1/M); method in brief: as §2
[10] = target: T3, Muscarinic acetylcholine receptor M5 (Homo sapiens); assay: Cooperativity with acetylcholine at Muscarinic acetylcholine receptor M5; method in brief: as §1
[11] = target: T4, Muscarinic acetylcholine receptor M2 (Homo sapiens); assay: Cooperativity with NMS at human muscarinic acetylcholine receptor M2; method in brief: as §1
[12] = target: T2, Muscarinic acetylcholine receptor M1 (Homo sapiens); assay: Binding affinity at the unliganded human muscarinic acetylcholine receptor M1 was estimated as log affinity (log1/M); method in brief: as §2
[13] = target: T3, Muscarinic acetylcholine receptor M5 (Homo sapiens); assay: Binding affinity at the NMS liganded human muscarinic acetylcholine receptor M5 was estimated as log affinity (log1/M); method in brief: as §2
[14] = target: Muscarinic acetylcholine receptor M3 (Homo sapiens) (UniProt P20309); assay: Cooperativity with acetylcholine at human muscarinic acetylcholine receptor M3; method in brief: as §1
[15] = target: T1, Muscarinic acetylcholine receptor M4 (Homo sapiens); assay: Binding affinity at the unliganded human muscarinic acetylcholine receptor M4 was estimated as log affinity (log1/M); method in brief: as §2
[16] = target: T4, Muscarinic acetylcholine receptor M2 (Homo sapiens); assay: Binding affinity at the unliganded human muscarinic acetylcholine receptor M2 was estimated as log affinity (log1/M); method in brief: as §2
[17] = target: T2, Muscarinic acetylcholine receptor M1 (Homo sapiens); assay: Cooperativity with acetylcholine at human muscarinic acetylcholine receptor M1; method in brief: as §1
[18] = target: Muscarinic acetylcholine receptor M3 (Homo sapiens) (UniProt P20309); assay: Cooperativity with NMS at human muscarinic acetylcholine receptor M3; method in brief: as §1
[19] = target: T2, Muscarinic acetylcholine receptor M1 (Homo sapiens); assay: Cooperativity with NMS at human muscarinic acetylcholine receptor M1; method in brief: as §1
[20] = target: T4, Muscarinic acetylcholine receptor M2 (Homo sapiens); assay: Cooperativity with acetylcholine at human muscarinic acetylcholine receptor M2; method in brief: as §1

Chain of Muscarinic acetylcholine receptor M3 (Homo sapiens) (P20309 whole entry, looked up): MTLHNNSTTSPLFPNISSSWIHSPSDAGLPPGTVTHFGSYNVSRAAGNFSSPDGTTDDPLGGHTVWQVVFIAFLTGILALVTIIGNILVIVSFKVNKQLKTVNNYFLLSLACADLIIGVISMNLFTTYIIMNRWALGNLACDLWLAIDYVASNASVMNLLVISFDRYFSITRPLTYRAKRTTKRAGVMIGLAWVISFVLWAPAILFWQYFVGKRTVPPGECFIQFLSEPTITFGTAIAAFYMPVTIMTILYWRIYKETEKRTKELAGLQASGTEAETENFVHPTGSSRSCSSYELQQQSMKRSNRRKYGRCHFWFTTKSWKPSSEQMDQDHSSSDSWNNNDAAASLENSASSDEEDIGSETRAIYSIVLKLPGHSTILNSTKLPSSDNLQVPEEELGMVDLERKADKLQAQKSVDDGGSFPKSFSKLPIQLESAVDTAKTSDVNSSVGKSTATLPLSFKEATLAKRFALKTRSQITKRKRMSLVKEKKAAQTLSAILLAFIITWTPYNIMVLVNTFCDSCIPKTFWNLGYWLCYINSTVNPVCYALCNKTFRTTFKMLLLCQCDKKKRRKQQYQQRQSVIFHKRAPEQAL

Row | Compound | Cooperativity [1] | Affinity [2] | Cooperativity [3] | Cooperativity [4] | Affinity [5] | Affinity [6] | Affinity [7] | Affinity [8] | Affinity [9] | Cooperativity [10] | Cooperativity [11] | Affinity [12] | Affinity [13] | Cooperativity [14] | Affinity [15] | Affinity [16] | Cooperativity [17] | Cooperativity [18] | Cooperativity [19] | Cooperativity [20]
1 | COc1cc2c(cc1OC)[C@@]13CC[N+]4(N)CC5=CCO[C@H]6CC(=O)N2[C@H]1[C@H]6[C@H]5C[C@@H]34 (some centres undefined) | 2 | 3.8 | 0.8 | 0.8 | 3.9 | 3.6 | 3.8 | 4.2 | 4.2 | 0.8 | 2 | 3.8 | 3.3 | > 2 | < 4 | < 4 | 0.8 | 1.19 | 1.19 | 0.8
2 | C=CC[N+]12CC[C@@]34c5cc(OC)c(OC)cc5N5C(=O)C[C@@H]6OCC=C(C1)[C@H](C[C@@H]32)[C@@H]6[C@H]54 (some centres undefined) | 1.19 | 4.2 | 0.8 | 1.19 | 3.5 | 3.8 | 3.8 | 4.7 | 4.6 | 0.8 | 2 | 4.4 | – | 2 | 4.5 | 4.5 | 0.8 | 0.8 | 0.8 | 0.8
3 | COc1cc2c(cc1OC)[C@@]13CC[N+]4(CCl)CC5=CCO[C@H]6CC(=O)N2[C@H]1[C@H]6[C@H]5C[C@@H]34 (some centres undefined) | 1.19 | 4.1 | 1.19 | 0.2 | 3.3 | 3.7 | 3.7 | 4.4 | 4.3 | < 0.2 | 2 | 4.4 | 3.3 | > 0.2 | 4.3 | 4.2 | 0.2 | 0.2 | 0.2 | < 0.2
4 | COc1cc2c(cc1OC)[C@@]13CCN4CC5=CCO[C@H]6CC(=O)N2[C@H]1[C@H]6[C@H]5C[C@H]43 | 0.8 | 4.5 | 0.8 | < 0.2 | 2.9 | 4.3 | 3.5 | 4.7 | 4.5 | < 0.2 | 2 | 4.6 | 3.3 | 0.8 | 4.8 | 4.5 | 2 | 0.8 | 1.19 | 0.8
5 | C[N+]12CC[C@@]34c5ccccc5N5C(=O)C[C@@H]6OCC=C(C1)[C@H](C[C@@H]32)[C@@H]6[C@H]54 (some centres undefined) | > 2 | 4.5 | < 0.2 | – | 4.1 | – | < 4 | 5.1 | 4.7 | – | > 2 | < 4.1 | – | 0.8 | 4.1 | 4.4 | 0.8 | 2 | > 2 | < 0.2
6 | O=C1C[C@@H]2OCC=C3C[N+]4(Cc5ccc6ccccc6c5)CC[C@]56c7ccccc7N1[C@H]5[C@H]2[C@H]3C[C@@H]64 (some centres undefined) | 2 | 5.5 | 0.8 | – | 6 | – | < 5.8 | 6.1 | 5.9 | – | > 2 | < 5.3 | – | 0.8 | < 5.6 | 5.5 | 0.8 | 2 | 2 | < 0.2
7 | CC[N+]12CC[C@@]34c5ccccc5N5C(=O)C[C@@H]6OCC=C(C1)[C@H](C[C@@H]32)[C@@H]6[C@H]54 (some centres undefined) | > 2 | 4.6 | < 0.2 | – | 4.2 | – | 4.2 | 5.2 | 4.9 | – | > 2 | < 4.5 | – | 0.8 | 4.3 | 4.7 | 0.8 | 1.19 | 2 | < 0.2
8 | O=C1C[C@@H]2OCC=C3C[N+]4(Cc5ccccc5)CC[C@]56c7ccccc7N1[C@H]5[C@H]2[C@H]3C[C@@H]64 (some centres undefined) | 2 | 5.2 | 0.8 | – | 5.3 | – | < 5.2 | 6.3 | 5.6 | – | > 2 | < 5 | – | 0.8 | < 5.3 | 5.3 | < 0.2 | 2 | 2 | < 0.2
9 | N[N+]12CC[C@@]34c5ccccc5N5C(=O)C[C@@H]6OCC=C(C1)[C@H](C[C@@H]32)[C@@H]6[C@H]54 (some centres undefined) | > 2 | 4.7 | 0.8 | – | 4.5 | – | < 4.4 | 5.4 | 4.9 | – | > 2 | 4.3 | – | 0.8 | < 4.4 | < 4.8 | 0.8 | 2 | 2 | 0.8
